Compounds with a hit are over-represented: about 3.5% of the library has one in this group of screens.
ABHD4 inh: ABHD4 inhibitors, primary screen, biochemical, fluorescence polarization, mouse | (Lyso)-N-acylphosphatidylethanolamine lipase (Mus musculus), Q8VD66 | purified mABHD4, FP-Rh probe fluorescence polarization | inhibition, % at 8.92 µM | 370,000 tested, 0.54% active | AID 720543, 2013;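 active = inhibition exceeding the mean over every tested compound plus 3 SD, cut at about 30% in these data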;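 also: 0% = plate median of compound wells and 100% = S159A mutant with DMSO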
Target sequence (Q8VD66 whole entry, looked up): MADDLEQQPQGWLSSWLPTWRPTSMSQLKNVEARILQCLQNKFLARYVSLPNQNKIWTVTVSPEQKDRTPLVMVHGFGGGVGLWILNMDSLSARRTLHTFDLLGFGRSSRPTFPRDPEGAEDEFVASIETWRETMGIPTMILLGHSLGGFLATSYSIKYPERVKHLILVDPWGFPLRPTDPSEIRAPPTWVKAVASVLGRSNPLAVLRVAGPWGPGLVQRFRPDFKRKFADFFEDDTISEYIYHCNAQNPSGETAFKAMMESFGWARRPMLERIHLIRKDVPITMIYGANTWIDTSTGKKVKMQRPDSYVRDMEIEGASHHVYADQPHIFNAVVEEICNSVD
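Doses – 8.92 µM, single dose · Material – wild-type mouse ABHD4 protein · Replication – single well per compound (singlicate) · Measure – percent inhibition of probe binding, normalized to plate controls · Schedule – 45 min compound pre-incubation plus 60 min probe step, 25 °C · Detection – fluorescence polarization with parallel and perpendicular emission, 525/598 nm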
rCAG RNA binder: binders of r(CAG) RNA repeats, primary screen, biochemical, fluorescence; r(CAG) RNA repeat, TO-PRO-1 dye displacement fluorescence; inhibition, % at 3 µM; 370,000 tested, 1.3% active;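 active = inhibition above the plate cutoff, the mean of all test compounds on that plate plus 3 SD, cut at about 35% in these data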;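 also: 0% = DMSO alone and 100% = 100 µM mitoxantrone as full dye displacement; higher means more dye released from RNA so lower well fluorescence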
HTRA1 inhibitor: HTRA1 serine protease inhibitors, primary screen, biochemical, fluorescence polarization, HTS; Q92743; recombinant HTRA1, FP-rhodamine activity-based probe; inhibition, % at 5.96 µM; 340,000 tested, 0.5% active; in the data active = inhibition above about 36%;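 also: 0% = enzyme with DMSO and 100% = wells lacking enzyme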
PRMT1 FP inh: PRMT1 methyltransferase inhibitors, primary screen, biochemical, fluorescence polarization. Protein arginine N-methyltransferase 1 (Homo sapiens), Q99873. recombinant PRMT1, activity-based probe fluorescence polarization. inhibition, % at 2.79 µM. 370,000 tested, 1.3% active;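 active = inhibition above about 21% made by adding two undisclosed values, limit read from the data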
Target sequence (Q99873 whole entry, looked up): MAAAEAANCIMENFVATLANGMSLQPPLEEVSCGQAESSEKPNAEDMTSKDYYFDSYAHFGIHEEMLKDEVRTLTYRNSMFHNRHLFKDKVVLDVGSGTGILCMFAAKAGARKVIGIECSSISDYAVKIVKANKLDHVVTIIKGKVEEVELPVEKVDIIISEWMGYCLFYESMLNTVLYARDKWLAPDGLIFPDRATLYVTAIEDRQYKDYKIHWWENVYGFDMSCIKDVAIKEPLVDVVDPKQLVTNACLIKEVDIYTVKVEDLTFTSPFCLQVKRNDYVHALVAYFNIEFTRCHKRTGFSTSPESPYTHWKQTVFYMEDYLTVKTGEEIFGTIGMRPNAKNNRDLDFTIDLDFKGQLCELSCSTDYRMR
TCR CD3 inh: inhibitors of human TCR-CD3 interaction, primary screen, biochemical, fluorescence, TAMRA-labeled TCR probe | T-cell receptor (TCR) | inhibition, % at 9.4 µM | 360,000 tested, 0.37% active; in the data active = inhibition above about 19%;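 also: recombinant mutant TCR 2C K166C tagged with TAMRA read by polarization; 0% = receptor in buffer alone and 100% = receptor with positive control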
SIAE inh: human SIAE inhibitors, primary screen, biochemical, fluorescence polarization, FP-Rh probe, 1536-well HTS; SIAE FP-Rh probe binding; inhibition, % at 9.66 µM; 370,000 tested, 0.69% active;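 active = inhibition above a cutoff: mean of compounds within the control limits plus 3 SD of those, cut at about 17% in these data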;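 also: 0% = plate median of compound wells and 100% = probe without SIAE protein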
PRMT1 inh conf: PRMT1 methyltransferase inhibitors, confirmation, biochemical, fluorescence polarization, triplicate. shares compounds with PRMT1 FP inh. recombinant His-PRMT1, activity-based probe fluorescence polarization. inhibition, % at 2.79 µM. 3,300 tested, 42% active;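 active = mean inhibition across replicates above the hit cutoff derived for the earlier primary screen, cut at about 22% in these data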
Numbers without * were called inactive.

What do the screens show for `COc1cc(-c2cc(=O)c3c(O)c(OC)c(OC)c(O)c3o2)ccc1O`?
ABHD4 inh: 24.3; rCAG RNA binder: 12.6; HTRA1 inhibitor: 33.8; PRMT1 FP inh: 4.4; TCR CD3 inh: 11.9; SIAE inh: 0.6

What do the screens show for `CC(C)Cn1c(-c2ccc(Br)cc2)c[nH]c1=S`?
ABHD4 inh: -8.9; rCAG RNA binder: -0.3; HTRA1 inhibitor: 1.5; PRMT1 FP inh: 41.0*; TCR CD3 inh: 0.5; SIAE inh: 1.3; PRMT1 inh conf: 20.6

Results for COc1ccc(Nc2nc(-c3ccccc3)nc3ccccc23)cc1 ?
ABHD4 inh: -6.8; rCAG RNA binder: 10.8; HTRA1 inhibitor: -28.8; PRMT1 FP inh: -3.0; TCR CD3 inh: -4.9; SIAE inh: 1.2

How did Cn1ccc2ccc(-c3ccc4c(c3)[C@]3(CCC[C@@H](OCc5ccccc5)[C@@H]3NC(=O)CCc3ccccc3)C(=O)N4Cc3ccccc3)cc21 do in these assays?
ABHD4 inh: -6.4; rCAG RNA binder: 12.3; PRMT1 FP inh: 4.6; SIAE inh: -3.6

What do the screens show for `CN(C)S(=O)(=O)c1cccc(N=C2NN=C(c3ccccc3)CS2)c1`?
ABHD4 inh: -5.6; rCAG RNA binder: 15.2; PRMT1 FP inh: 54.4*; TCR CD3 inh: -3.7; SIAE inh: -11.2; PRMT1 inh conf: 39.1*

What do the screens show for `C=CCn1c(SCC(=O)OC(C)C)nnc1-c1ccc(C)cc1`?
ABHD4 inh: 2.1; rCAG RNA binder: -3.0; PRMT1 FP inh: 39.8*; SIAE inh: 3.3; PRMT1 inh conf: -2.8

How did Cc1ccc(-c2ccccc2)n1-c1cccc(C(=O)O)c1 do in these assays?
ABHD4 inh: 14.3; rCAG RNA binder: 14.7; HTRA1 inhibitor: -0.8; PRMT1 FP inh: 62.1*; TCR CD3 inh: -7.6; SIAE inh: 5.2; PRMT1 inh conf: 11.4

How did COc1ccc(C(C(=O)NC(C)(C)C)n2c(=O)c(-c3ccco3)nc3ccccc32)cc1 (stereo not drawn) do in these assays?
ABHD4 inh: -15.7; rCAG RNA binder: 27.7; PRMT1 FP inh: 31.1*; TCR CD3 inh: -8.3; SIAE inh: -0.6; PRMT1 inh conf: 6.9

How did COc1cc(-c2cc(=O)c3c(O)cc(O)cc3o2)cc(OC)c1OC do in these assays?
ABHD4 inh: 0.4; rCAG RNA binder: 1.1; PRMT1 FP inh: -8.8; TCR CD3 inh: 6.5; SIAE inh: -13.1

How did Cc1ccccc1N1CCN(S(=O)(=O)c2ccc3c(c2)oc(=O)n3C)CC1 do in these assays?
ABHD4 inh: -2.1; rCAG RNA binder: 5.3; PRMT1 FP inh: -3.4; SIAE inh: 8.1

Results for COc1ccc([C@H]2OC(=O)C[C@@H]2C(=O)N2CCN(c3ccccc3Cl)CC2)cc1OC ?
ABHD4 inh: -1.6; rCAG RNA binder: 1.7; PRMT1 FP inh: -2.2; SIAE inh: -1.4

Results for O=c1/c(=C/c2ccco2)sc2n1CN(c1cccc(Br)c1)CN=2 ?
ABHD4 inh: 28.3; rCAG RNA binder: 2.1; HTRA1 inhibitor: 8.0; PRMT1 FP inh: 11.7; TCR CD3 inh: 2.8; SIAE inh: -1.1

How did COc1cc(/C=C2/NC(=O)N(Cc3ccccc3F)C2=O)cc(OC)c1O do in these assays?
ABHD4 inh: 18.2; rCAG RNA binder: 8.0; HTRA1 inhibitor: 11.8; PRMT1 FP inh: 6.1; TCR CD3 inh: -9.2; SIAE inh: 9.4

What do the screens show for `Cc1ccc(-c2cc(C(=O)Nc3cccnc3)c3ccccc3n2)o1`?
ABHD4 inh: 3.5; rCAG RNA binder: 10.8; HTRA1 inhibitor: -0.7; PRMT1 FP inh: 45.9*; TCR CD3 inh: 5.6; SIAE inh: -2.4; PRMT1 inh conf: 12.1

Results for COc1ccc2c(c1)C(NC(=O)C(F)(F)F)CC21CCCCC1 (stereo not drawn) ?
ABHD4 inh: -9.0; rCAG RNA binder: 5.5; PRMT1 FP inh: -6.7; TCR CD3 inh: 2.2; SIAE inh: -1.6

How did O=C(c1ccc2ncsc2c1)N1CCCC(C(F)(F)F)C1 (stereo not drawn) do in these assays?
ABHD4 inh: -14.0; rCAG RNA binder: -3.4; HTRA1 inhibitor: 1.7; PRMT1 FP inh: 18.5; TCR CD3 inh: -9.0; SIAE inh: 1.5

How did COC(=O)[C@]12C[C@H](CC(=O)NCCCCc3ccccc3)C(=O)N(CCc3ccc(OC)c(OC)c3)C1=C[C@H](C(C)C)O[C@@H]2C1CC1 do in these assays?
ABHD4 inh: 0.6; rCAG RNA binder: 4.5; PRMT1 FP inh: -1.1; SIAE inh: -3.5

Results for COc1ccc(N2CCN(CCCNC(=O)COc3ccc(F)cc3)CC2)cc1 ?
ABHD4 inh: 2.7; rCAG RNA binder: -0.1; PRMT1 FP inh: 3.0; SIAE inh: 1.9

How did CC(=NNC(=S)N1CC2CCC(CC2)C1)c1ccncn1 do in these assays?
ABHD4 inh: 7.5; rCAG RNA binder: 1.5; HTRA1 inhibitor: 20.8; PRMT1 FP inh: 27.2*; TCR CD3 inh: -5.0; SIAE inh: 2.7; PRMT1 inh conf: 1.8

Results for CC(=O)OCC1=C(C(=O)O)N2C(=O)C(NC(=O)c3ccc(COc4c(C)cccc4Cl)o3)C2SC1 (stereo not drawn) ?
ABHD4 inh: 2.6; rCAG RNA binder: 25.9; HTRA1 inhibitor: -16.3; PRMT1 FP inh: 47.1*; TCR CD3 inh: 1.6; SIAE inh: -11.9; PRMT1 inh conf: 18.5

Results for O=C(NCCc1ccccc1)OCc1cn(Cc2cc(F)ccc2F)nn1 ?
ABHD4 inh: -0.1; rCAG RNA binder: -0.8; PRMT1 FP inh: 0.7; SIAE inh: -4.3

How did Cc1ccc(OCCC(=O)OCC(=O)Nc2ccc(C)cc2Cl)cc1 do in these assays?
ABHD4 inh: -19.0; rCAG RNA binder: -4.7; HTRA1 inhibitor: -1.2; PRMT1 FP inh: 5.9; TCR CD3 inh: -4.7; SIAE inh: -6.7

What do the screens show for `O=C(CN1C(=O)C2C3C=CC(C3)C2C1=O)OCC(=O)c1ccc([N+](=O)[O-])cc1` (stereo not drawn)?
ABHD4 inh: 10.0; rCAG RNA binder: 3.2; HTRA1 inhibitor: 9.3; PRMT1 FP inh: 50.0*; TCR CD3 inh: 7.2; SIAE inh: 0.8; PRMT1 inh conf: 42.3*

Results for Cc1cc(C)nc(SCNC(=O)c2ccccc2)n1 ?
ABHD4 inh: -5.6; rCAG RNA binder: -3.8; HTRA1 inhibitor: 3.8; PRMT1 FP inh: 33.8*; TCR CD3 inh: -6.3; SIAE inh: 8.0; PRMT1 inh conf: -1.6

How did C[C@H]1[C@@H](N(C)CC2CCCCC2)CC[C@@]23CCCN2C(=O)CCC[C@@H]13 do in these assays?
ABHD4 inh: -1.1; PRMT1 FP inh: 0.4; SIAE inh: 3.8
